Calls of active or inactive are those of the source.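 The calls were made as follows, unless noted: active = Her2 level under about 52% in both replicate screens, with viability over 70% of control (limit read from the data); inconclusive = Her2 under the limit in one screen only, or viability under 70%; inactive = Her2 level above the set limit.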
Tests used:
[1] = Her2 expression decrease, cell viability multiplex – SKBR3 breast tumor cells, AlphaScreen, ATP viability, primary screen (AID 461); settings: SKBR3 Her2 protein level, 18-24 h, measured here: SKBR3 viability, ATP luminescence, at 10 µM;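 as to Her2 level: lower value means less Her2 protein in the cells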;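 as to viability: percent of carrier control wells set as 100% viability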
[2] = target: Receptor tyrosine-protein kinase erbB-2 (Homo sapiens) (UniProt P04626); assay: as above; settings: 18-24 h, at 10 µM, stronger effect = lower value
[3] = reduced viability of SK-BR-3 breast cancer cells – cell-based, 24 h, human, pilot screen (AID 572;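 active = viability at or below 10% of carrier control in both of two separate runs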;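 also: compound exposure lasted between 18 and 24 h rather than exactly 24 h; 100% = carrier-treated control wells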); settings: SK-BR-3 viability, CellTiter-Glo luminescence, at 10 µM, stronger effect = lower value
[4] = HUVEC growth inhibition – cell-based, human, primary screen (AID 575;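 active = viability at or below 30% in both replicate assays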;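 also: 100% = median of untreated cell wells with 0.1% DMSO on each plate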); settings: HUVEC proliferation, CellTiter-Glo luminescence, 72 h; at 10 µM; stronger effect = lower value
Procedure, shortened: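 material = primary HUVEC, no more than 12 passages | input = 1250 cells per well | controls = vehicle and MePR control wells | measured by = CTG luminescence | times = 72 h compound incubation | format = collagen-coated 384-well format | read-out = % viability vs DMSO wells | doses = single 10 µM dose, 0.1% DMSO, from 5x medium stock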

[5] = H69AR cell proliferation blockers – human, duplicate replicates, primary screen (AID 580;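 active = viability at or under a set limit in both replicates, limit being median viability minus 3 SD, cut at about 48% in these data, passing the limit was not always enough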;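 also: 100% = mean luminescence of untreated wells and 0% = no signal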); settings: H69AR lung tumor cells viability, ATP luminescence, 72 h; at 10 µM; stronger effect = lower value
[6] = MRP1 drug-resistance reversers in H69AR cells – cell-based, doxorubicin co-treatment, pilot screen (AID 601;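 active = viability loss from added drug above about 55%, and viability with drug at most 40%, in both replicates, limit read from the data, passing the limit was not always enough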); settings: CellTiter-Glo, 72 h, at 10 µM; for differential viability (reversal): stronger effect = higher value
[7] = yeast transport mutant growth inhibition pilot in 384-well plates, post-Golgi transport modulator project (AID 636; in the data active = inhibition above about 31%); settings: absorbance 615 nm, about 18 h, stronger effect = higher value
[8] = growth suppression of yeast trafficking mutant, preliminary HTS, modulators of trafficking downstream of Golgi apparatus project, 1536-format plate, OD 615 nm (AID 637; in the data active = inhibition above about 30%); settings: yeast transport mutant growth, absorbance 615 nm, 18 h; stronger effect = higher value
[9] = H69AR cells + 2 uM doxorubicin, measured here: viability with 2 uM doxorubicin, stronger effect = lower value
[10] = H69AR cells, compound alone cytotoxicity

Chain of Receptor tyrosine-protein kinase erbB-2 (Homo sapiens) (P04626 whole entry, looked up): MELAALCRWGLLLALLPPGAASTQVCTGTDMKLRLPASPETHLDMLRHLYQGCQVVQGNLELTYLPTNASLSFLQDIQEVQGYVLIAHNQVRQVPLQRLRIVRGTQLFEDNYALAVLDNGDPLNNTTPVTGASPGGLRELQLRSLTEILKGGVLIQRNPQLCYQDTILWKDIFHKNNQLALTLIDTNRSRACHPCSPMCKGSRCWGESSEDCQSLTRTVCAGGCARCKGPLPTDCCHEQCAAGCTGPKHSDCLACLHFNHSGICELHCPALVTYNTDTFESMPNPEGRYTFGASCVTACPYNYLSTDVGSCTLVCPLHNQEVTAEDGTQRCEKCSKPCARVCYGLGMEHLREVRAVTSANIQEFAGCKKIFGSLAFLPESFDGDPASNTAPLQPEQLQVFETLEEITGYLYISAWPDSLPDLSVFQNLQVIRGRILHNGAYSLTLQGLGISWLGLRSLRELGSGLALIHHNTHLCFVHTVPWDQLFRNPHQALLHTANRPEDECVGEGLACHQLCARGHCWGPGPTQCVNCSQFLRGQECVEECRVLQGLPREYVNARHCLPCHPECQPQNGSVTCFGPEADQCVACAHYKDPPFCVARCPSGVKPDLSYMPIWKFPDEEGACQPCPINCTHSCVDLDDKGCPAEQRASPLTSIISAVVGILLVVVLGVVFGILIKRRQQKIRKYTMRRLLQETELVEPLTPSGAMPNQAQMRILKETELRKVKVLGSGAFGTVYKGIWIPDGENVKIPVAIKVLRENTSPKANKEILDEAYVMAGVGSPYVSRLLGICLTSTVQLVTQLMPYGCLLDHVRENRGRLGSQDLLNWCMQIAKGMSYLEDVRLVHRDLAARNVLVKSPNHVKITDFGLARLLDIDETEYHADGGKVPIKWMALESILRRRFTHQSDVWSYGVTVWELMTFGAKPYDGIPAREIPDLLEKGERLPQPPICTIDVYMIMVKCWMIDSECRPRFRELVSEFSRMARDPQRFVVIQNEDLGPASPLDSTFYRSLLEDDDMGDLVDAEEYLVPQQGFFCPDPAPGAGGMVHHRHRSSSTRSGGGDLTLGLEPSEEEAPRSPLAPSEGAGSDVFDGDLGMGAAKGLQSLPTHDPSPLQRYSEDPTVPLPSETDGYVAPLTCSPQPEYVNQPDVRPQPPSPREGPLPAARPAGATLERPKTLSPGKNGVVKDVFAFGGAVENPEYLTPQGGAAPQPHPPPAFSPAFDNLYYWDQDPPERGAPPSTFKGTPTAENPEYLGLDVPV

SMILES	viability [1]	Her2 level [2]	viability [3]	viability [4]	viability [5]	differential viability (reversal) ([6]; H69AR cells + 2 uM doxorubicin)	viability [6, 9]	viability [6, 10]	inhibition [7]	inhibition [8]
CCC(=O)N1CCN(CCN=CC2=C(O)CC(C)(C)CC2=O)CC1	90.5%	93.5% (inactive)	90.5% (inactive)	79.6% (inactive)	107% (inactive)	11.3% (inactive)	95.2%	107%	-1.6% (inactive)	-6.77% (inactive)
CC(C)C(=O)Nc1nnc(CCc2nnc(NC(=O)C(C)C)s2)s1	99%	97% (inactive)	99% (inactive)	106% (inactive)	93.6% (inactive)	2.27% (inactive)	91.3%	93.6%	-4.61% (inactive)	0.16% (inactive)
CCn1cc(S(=O)(=O)CC(=O)Nc2ccc(OC)cc2)c2ccccc21	104%	88% (inactive)	104% (inactive)	105% (inactive)	91.8% (inactive)	21.4% (inactive)	70.4%	91.8%	-1.6% (inactive)	0% (inactive)
CN(C)c1ccc2c(c1)OC(N)=C(C#N)C2c1cccc(F)c1 (stereo not given)	92%	90.5% (inactive)	92% (inactive)	17.2% (active)	34.7% (active)	-41% (inactive)	75.7%	34.7%	-3.24% (inactive)	4.75% (inactive)
CCOc1ccc(C(=O)N(Cc2ccc(N(C)C)cc2)C2CCS(=O)(=O)C2)cc1 (stereo not given)	114%	121% (inactive)	114% (inactive)	101% (inactive)	88.1% (inactive)	-16.6% (inactive)	105%	88.1%	-1.18% (inactive)	2.79% (inactive)
O=C1NC(Cc2c[nH]c3ccccc23)C(=O)N1CCOc1ccccc1 (stereo not given)	79.5%	89% (inactive)	79.5% (inactive)	73.2% (inactive)	94.4% (inactive)	0.2% (inactive)	94.2%	94.4%	-2.76% (inactive)	-1.83% (inactive)
CCC1SC2=NC(C)=C(C(=O)OC)C(c3ccc(C)cc3)N2C1=O (stereo not given)	94%	96% (inactive)	94% (inactive)	109% (inactive)	99.6% (inactive)	9% (inactive)	90.6%	99.6%	-3.51% (inactive)	-1.59% (inactive)
CS(=O)(=O)N(CC(=O)NCc1ccccn1)c1ccc2c(c1)OCCO2	104%	104% (inactive)	104% (inactive)	96.8% (inactive)	97.8% (inactive)	9.83% (inactive)	87.9%	97.8%	-6.93% (inactive)	4.35% (inactive)
Cc1ccc(C)c(/C(O)=C2\C(=O)C(=O)N(CCCN3CCOCC3)C2c2cccnc2)c1 (stereo not given)	99%	101% (inactive)	99% (inactive)	91.4% (inactive)	90.2% (inactive)	-5.11% (inactive)	95.3%	90.2%	-3.59% (inactive)	-2.33% (inactive)
O=C(c1cc(S(=O)(=O)N2CCOCC2)ccc1F)N1CCCc2ccccc21	99%	87% (inactive)	99% (inactive)	102% (inactive)	90.9% (inactive)	-3.44% (inactive)	94.3%	90.9%	0.64% (inactive)	-2.83% (inactive)
O=C(CSc1nnc(CNC(=O)c2cccs2)o1)NC1CCCC1	102%	100% (inactive)	102% (inactive)	102% (inactive)	82.4% (inactive)	-0.76% (inactive)	83.2%	82.4%	-0.26% (inactive)	-1.17% (inactive)
COc1ccc(Cc2nn3c(-c4cc(OC)c(OC)c(OC)c4)nnc3s2)cc1	95%	76.5% (inactive)	95% (inactive)	102% (inactive)	81.6% (inactive)	11.7% (inactive)	69.9%	81.6%	-6.08% (inactive)	5.17% (inactive)
O=C(NCC1COc2ccccc2O1)C1CCCN(S(=O)(=O)c2cnc[nH]2)C1 (stereo not given)	88%	101% (inactive)	88% (inactive)	91.9% (inactive)	109% (inactive)	18.9% (inactive)	89.7%	109%	-2.13% (inactive)	-2.95% (inactive)
Cc1ccc(Cc2c(C)nc3c(C(=O)O)cnn3c2C)cc1	93.5%	114% (inactive)	93.5% (inactive)	85.5% (inactive)	91.9% (inactive)	-10.4% (inactive)	102%	91.9%	-4.34% (inactive)	-5.17% (inactive)
CC(C)(C)C(=O)CCN1C(=O)C2(OCCO2)c2ccccc21	104%	106% (inactive)	104% (inactive)	83.9% (inactive)	103% (inactive)	9.06% (inactive)	94.1%	103%	-1.82% (inactive)	-2.3% (inactive)
Cc1ccc(CNC(=O)CSc2n[nH]c(N)n2)cc1	100%	99.5% (inactive)	100% (inactive)	82.3% (inactive)	96.6% (inactive)	-1.86% (inactive)	98.5%	96.6%	0.79% (inactive)	5.9% (inactive)

SMILES	viability [1]	Her2 level [2]	viability [3]	viability [4]	viability [5]	differential viability (reversal) ([6]; H69AR cells + 2 uM doxorubicin)	viability [6, 9]	viability [6, 10]	inhibition [7]	inhibition [8]
C=CCn1c2ccccc2c2nnc(SCC(=O)NC(C(=O)OC)C(C)C)nc21 (stereo not given)	112%	96% (inactive)	112% (inactive)	83.5% (inactive)	76.8% (inactive)	2.25% (inactive)	74.5%	76.8%	-3.12% (inactive)	-4.26% (inactive)
COc1ccc(S(=O)(=O)NCC(c2cccnc2)N2CCN(c3ccc(F)cc3)CC2)cc1C (stereo not given)	91.5%	80% (inactive)	91.5% (inactive)	99.1% (inactive)	87.4% (inactive)	-0.665% (inactive)	88.1%	87.4%	-1.04% (inactive)	-0.98% (inactive)
COCCNc1oc(-c2ccc(C)cc2)nc1C#N	102%	81% (inactive)	102% (inactive)	113% (inactive)	85.9% (inactive)	8.44% (inactive)	77.5%	85.9%	-4.46% (inactive)	3.33% (inactive)
Cc1cc(-c2ccccc2)c2nncn2n1	106%	96% (inactive)	106% (inactive)	116% (inactive)	89.9% (inactive)	5.82% (inactive)	84.1%	89.9%	-8.27% (inactive)	2.42% (inactive)
O=C(O)C1C2CCC(O2)C1C(=O)NCCC1=CCCCC1 (stereo not given)	78.5%	118% (inactive)	78.5% (inactive)	34.2% (inactive)	57.8% (inactive)	-9.07% (inactive)	66.8%	57.8%	0% (inactive)	0.5% (inactive)
CCOC(=O)C1=C(c2ccccc2)Nc2nc(C)nn2C1c1cccc(OC)c1OC (stereo not given)	111%	130% (inactive)	111% (inactive)	90.6% (inactive)	90.2% (inactive)	36.8% (inactive)	53.4%	90.2%	-2.24% (inactive)	-0.66% (inactive)
Cn1nnnc1SCC(=O)NC1CCCCC1	77.5%	77% (inactive)	77.5% (inactive)	108% (inactive)	96.1% (inactive)	-1.11% (inactive)	97.2%	96.1%	-5.95% (inactive)	-2.62% (inactive)
Cc1ccc(Cn2ncc3c(NCCCN4CCOCC4)ncnc32)cc1	92.5%	92.5% (inactive)	92.5% (inactive)	96.8% (inactive)	102% (inactive)	18.2% (inactive)	83.6%	102%	-2.63% (inactive)	0.32% (inactive)
CCn1cc(C(=O)O)c(=O)c2cc(F)c(N3CCN(C(=O)Nc4ccccc4)CC3)cc21	108%	92% (inactive)	108% (inactive)	111% (inactive)	79.5% (inactive)	-1.55% (inactive)	81.1%	79.5%	-3.87% (inactive)	0% (inactive)
Cc1cc(C(=O)NCCCN2CCOCC2)n(-c2ccccc2)n1	94.5%	100% (inactive)	94.5% (inactive)	106% (inactive)	102% (inactive)	9.44% (inactive)	92.2%	102%	-2.27% (inactive)	3.61% (inactive)
CC1=NC(Nc2nc(C)c3ccccc3n2)=NC(C)(C)C1	78.5%	72.5% (inactive)	78.5% (inactive)	74.3% (inactive)	62.4% (inactive)	-14.6% (inactive)	77%	62.4%	-0.39% (inactive)	-7.38% (inactive)
Cc1nc(NC(=O)C2CC3CCCC(C2)C3=O)sc1C (stereo not given)	99.5%	99.5% (inactive)	99.5% (inactive)	95% (inactive)	82.8% (inactive)	-2.88% (inactive)	85.7%	82.8%	0.39% (inactive)	-6.39% (inactive)
O=C(COc1nnnc2ccccc12)N1CCCc2ccccc21	97%	87% (inactive)	97% (inactive)	98.2% (inactive)	98.3% (inactive)	0.405% (inactive)	97.9%	98.3%	-4.8% (inactive)	6.07% (inactive)
Cc1nnc(SCC(=O)NCCN2C(=O)CSC2=O)s1	96.5%	102% (inactive)	96.5% (inactive)	114% (inactive)	98.3% (inactive)	-1.88% (inactive)	100%	98.3%	-3.24% (inactive)	0.63% (inactive)
C=CCOC(=O)C(C#N)c1nc2ccccc2nc1N1CCN(Cc2ccccc2)CC1 (stereo not given)	94%	79% (inactive)	94% (inactive)	77.7% (inactive)	84.1% (inactive)	-9.45% (inactive)	93.6%	84.1%	-4.53% (inactive)	2.3% (inactive)
O=C(OCC(=O)N1CCCC1)c1cncc(Br)c1	106%	90% (inactive)	106% (inactive)	106% (inactive)	102% (inactive)	15.6% (inactive)	86.4%	102%	-7.57% (inactive)	5.33% (inactive)
